ChEMBL document CHEMBL1933000, “Design, synthesis and antitumor activity of 4-aminoquinazoline derivatives targeting VEGFR-2 tyrosine kinase” (Bioorg Med Chem Lett, 2012)

What was measured:
HUVEC = assay: Antiproliferative activity against VEGF-stimulated HUVEC after 48 hrs by sulforhodamine B assay; conditions: Homo sapiens
[1] = Lipophilicity, log P of the compound; type: physicochemical; conditions: octanol/water
Mus musculus [2] = assay: Toxicity in nude BALB/c mouse xenografted with human HepG2 cells assessed as clinically observable signs of toxicity at 100 mg/kg, po qd at 3 doses for 15 days; type: organism-based; parameters: dose 100 mg/kg, route oral; conditions: in vivo, 360 h
How it was run: (§1)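 BALB/c-nu mice bearing sc flank HepG2 xenografts received oral compound once daily for 15 days, top dose 100 mg/kg, starting five days after implantation. Animals were watched for clinically observable toxicity signs and for body weight loss; n = 8.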

Angiopoietin-1 receptor = Angiopoietin-1 receptor (Homo sapiens, UniProt Q02763); assay: Inhibition of Tie2
[3] = biological target: Vascular endothelial growth factor receptor 2 (Homo sapiens, UniProt P35968); assay: Inhibition of human GST-tagged VEGFR2 intracellular domain using biotin-aminohexyl-EEEEYFELVAKKKK-NH2 as substrate after 30 mins by HTRF assay
[4] = biological target: Platelet-derived growth factor receptor alpha (Homo sapiens, UniProt P16234); assay: Inhibition of PDGFRalpha
[5] = biological target: Vascular endothelial growth factor receptor 1 (Homo sapiens, UniProt P17948); assay: Inhibition of VEGFR1
HepG2 [6] = assay: Antitumor activity against human HepG2 cells xenografted in BALB/c nude mouse assessed as tumor growth inhibition administered as po qd at 3 doses for 15 days; type: functional, organism-based
How it was run: (§2)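 HepG2 hepatocarcinoma cells (1 × 10⁷) implanted sc in the flank of BALB/c-nu mice. Once-daily oral dosing of compound or vehicle began five days after implantation and ran 15 days at 20, 50 or 100 mg/kg. Tumor growth followed; %TGI; mean and SE, n = 8.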

[7] = biological target: Cyclin-dependent kinase 1 (Homo sapiens, UniProt P06493); assay: Inhibition of CDK1
HepG2 [8] = assay: Antitumor activity against human HepG2 cells xenografted in BALB/c nude mouse assessed as tumor growth inhibition at 20 mg/kg, po qd at 3 doses for 15 days; type: functional; conditions: HepG2, 360 h, read-out: TGI; how it was run: as §2
HepG2 [9] = assay: Antitumor activity against human HepG2 cells xenografted in BALB/c nude mouse assessed as tumor growth inhibition at 100 mg/kg, po qd at 3 doses for 15 days; type: functional; conditions: HepG2, 360 h, read-out: TGI; how it was run: as §2
[10] = biological target: Vascular endothelial growth factor receptor 3 (Homo sapiens, UniProt P35916); assay: Inhibition of VEGFR3
[11] = biological target: Receptor tyrosine-protein kinase erbB-2 (Homo sapiens, UniProt P04626); assay: Inhibition of HER2
Mus musculus [12] = assay: Toxicity in nude BALB/c mouse xenografted with human HepG2 cells assessed as weight loss at 100 mg/kg, po qd at 3 doses for 15 days; type: organism-based; parameters: dose 100 mg/kg, route oral; conditions: in vivo, 360 h; how it was run: as §1
HepG2 [13] = assay: Antitumor activity against human HepG2 cells xenografted in BALB/c nude mouse assessed as tumor growth inhibition at 50 mg/kg, po qd at 3 doses for 15 days; type: functional; conditions: HepG2, 360 h, read-out: TGI; how it was run: as §2
[14] = Inhibition of AKT
[15] = biological target: Fibroblast growth factor receptor 1 (Homo sapiens, UniProt P11362); assay: Inhibition of FGFR1
[16] = Dissociation constant, pKa of the compound; type: physicochemical
[17] = Solubility of the compound in water; type: physicochemical; conditions: buffer

Chain of Platelet-derived growth factor receptor alpha (P16234 whole entry): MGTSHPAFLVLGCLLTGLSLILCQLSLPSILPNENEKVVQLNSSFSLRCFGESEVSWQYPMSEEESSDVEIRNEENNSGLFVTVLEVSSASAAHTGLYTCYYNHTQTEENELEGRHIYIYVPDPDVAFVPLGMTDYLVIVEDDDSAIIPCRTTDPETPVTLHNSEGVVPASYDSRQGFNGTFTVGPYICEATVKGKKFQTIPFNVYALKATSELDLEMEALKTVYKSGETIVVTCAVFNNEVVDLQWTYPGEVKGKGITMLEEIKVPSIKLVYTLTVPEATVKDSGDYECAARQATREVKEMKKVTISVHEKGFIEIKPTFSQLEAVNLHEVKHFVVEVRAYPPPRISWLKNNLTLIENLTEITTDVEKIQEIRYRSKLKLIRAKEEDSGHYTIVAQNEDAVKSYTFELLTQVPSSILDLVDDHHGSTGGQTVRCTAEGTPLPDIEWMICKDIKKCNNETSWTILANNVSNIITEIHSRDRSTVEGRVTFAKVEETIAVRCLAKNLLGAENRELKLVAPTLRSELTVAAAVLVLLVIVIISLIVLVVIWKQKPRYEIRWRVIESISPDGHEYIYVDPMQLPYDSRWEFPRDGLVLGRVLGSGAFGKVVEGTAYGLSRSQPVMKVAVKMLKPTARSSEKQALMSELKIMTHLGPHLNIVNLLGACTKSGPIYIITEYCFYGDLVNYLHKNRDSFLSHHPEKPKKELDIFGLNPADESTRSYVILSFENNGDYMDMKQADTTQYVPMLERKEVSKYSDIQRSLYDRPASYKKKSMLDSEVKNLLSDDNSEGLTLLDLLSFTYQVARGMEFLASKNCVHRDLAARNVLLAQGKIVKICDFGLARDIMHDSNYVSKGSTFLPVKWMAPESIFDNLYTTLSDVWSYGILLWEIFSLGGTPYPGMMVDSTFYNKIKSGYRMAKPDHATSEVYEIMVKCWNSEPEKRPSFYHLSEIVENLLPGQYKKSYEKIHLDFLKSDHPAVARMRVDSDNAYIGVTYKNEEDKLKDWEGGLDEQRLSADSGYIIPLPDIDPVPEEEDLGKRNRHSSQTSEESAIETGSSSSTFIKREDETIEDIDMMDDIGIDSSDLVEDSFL
Chain of Receptor tyrosine-protein kinase erbB-2 (P04626 whole entry): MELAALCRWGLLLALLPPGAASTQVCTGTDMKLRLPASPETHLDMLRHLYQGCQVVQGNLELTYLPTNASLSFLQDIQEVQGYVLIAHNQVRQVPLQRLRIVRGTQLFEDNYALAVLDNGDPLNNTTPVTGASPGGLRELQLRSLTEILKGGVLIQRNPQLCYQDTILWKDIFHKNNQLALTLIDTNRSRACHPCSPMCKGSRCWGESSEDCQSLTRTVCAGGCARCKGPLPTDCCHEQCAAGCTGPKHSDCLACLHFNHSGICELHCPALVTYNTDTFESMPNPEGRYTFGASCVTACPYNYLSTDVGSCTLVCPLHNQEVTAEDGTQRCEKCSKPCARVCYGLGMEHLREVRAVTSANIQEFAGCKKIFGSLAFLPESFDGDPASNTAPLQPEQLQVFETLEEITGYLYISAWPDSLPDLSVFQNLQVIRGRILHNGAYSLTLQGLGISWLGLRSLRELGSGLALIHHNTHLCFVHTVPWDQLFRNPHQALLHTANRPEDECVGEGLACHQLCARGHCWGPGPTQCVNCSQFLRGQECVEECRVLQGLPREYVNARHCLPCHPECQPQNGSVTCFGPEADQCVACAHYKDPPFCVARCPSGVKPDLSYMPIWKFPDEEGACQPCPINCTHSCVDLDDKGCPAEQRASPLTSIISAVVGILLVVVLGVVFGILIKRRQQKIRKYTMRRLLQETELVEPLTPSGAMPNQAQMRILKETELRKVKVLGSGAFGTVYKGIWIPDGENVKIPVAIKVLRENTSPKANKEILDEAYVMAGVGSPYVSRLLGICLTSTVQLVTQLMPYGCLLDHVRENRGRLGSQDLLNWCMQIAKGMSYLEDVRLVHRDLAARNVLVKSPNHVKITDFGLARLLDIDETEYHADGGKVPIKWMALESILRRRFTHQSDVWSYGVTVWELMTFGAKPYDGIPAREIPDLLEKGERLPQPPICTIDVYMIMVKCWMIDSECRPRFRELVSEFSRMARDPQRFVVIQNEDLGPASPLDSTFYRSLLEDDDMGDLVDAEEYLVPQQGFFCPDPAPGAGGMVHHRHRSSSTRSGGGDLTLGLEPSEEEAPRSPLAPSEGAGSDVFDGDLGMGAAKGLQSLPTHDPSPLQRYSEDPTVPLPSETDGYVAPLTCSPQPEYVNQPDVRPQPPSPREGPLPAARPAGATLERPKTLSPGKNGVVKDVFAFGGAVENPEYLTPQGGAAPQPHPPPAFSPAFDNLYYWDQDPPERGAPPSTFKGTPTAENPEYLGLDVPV
Chain of Fibroblast growth factor receptor 1 (P11362 whole entry): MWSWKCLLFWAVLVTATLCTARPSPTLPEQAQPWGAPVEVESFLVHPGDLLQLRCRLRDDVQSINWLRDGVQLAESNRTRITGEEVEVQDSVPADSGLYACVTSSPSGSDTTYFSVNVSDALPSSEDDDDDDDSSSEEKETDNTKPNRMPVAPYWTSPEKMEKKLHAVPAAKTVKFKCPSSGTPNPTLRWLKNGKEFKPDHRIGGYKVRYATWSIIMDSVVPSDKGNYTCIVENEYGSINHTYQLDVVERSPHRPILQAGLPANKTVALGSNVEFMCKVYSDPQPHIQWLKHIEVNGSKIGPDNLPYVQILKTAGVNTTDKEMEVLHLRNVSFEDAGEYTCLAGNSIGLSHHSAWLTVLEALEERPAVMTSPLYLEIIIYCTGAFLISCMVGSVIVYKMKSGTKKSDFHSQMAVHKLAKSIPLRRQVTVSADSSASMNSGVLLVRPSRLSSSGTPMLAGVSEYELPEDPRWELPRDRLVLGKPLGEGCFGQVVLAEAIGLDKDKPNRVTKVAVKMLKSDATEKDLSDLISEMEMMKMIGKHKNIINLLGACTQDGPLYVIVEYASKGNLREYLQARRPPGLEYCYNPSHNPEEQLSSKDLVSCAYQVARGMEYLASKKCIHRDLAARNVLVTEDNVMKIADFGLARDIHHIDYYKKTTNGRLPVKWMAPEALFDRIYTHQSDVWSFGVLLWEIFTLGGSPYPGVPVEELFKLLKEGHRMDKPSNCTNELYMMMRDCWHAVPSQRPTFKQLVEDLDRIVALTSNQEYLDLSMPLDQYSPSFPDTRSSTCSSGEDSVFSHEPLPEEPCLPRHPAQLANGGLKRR
Chain of Vascular endothelial growth factor receptor 3 (P35916 whole entry): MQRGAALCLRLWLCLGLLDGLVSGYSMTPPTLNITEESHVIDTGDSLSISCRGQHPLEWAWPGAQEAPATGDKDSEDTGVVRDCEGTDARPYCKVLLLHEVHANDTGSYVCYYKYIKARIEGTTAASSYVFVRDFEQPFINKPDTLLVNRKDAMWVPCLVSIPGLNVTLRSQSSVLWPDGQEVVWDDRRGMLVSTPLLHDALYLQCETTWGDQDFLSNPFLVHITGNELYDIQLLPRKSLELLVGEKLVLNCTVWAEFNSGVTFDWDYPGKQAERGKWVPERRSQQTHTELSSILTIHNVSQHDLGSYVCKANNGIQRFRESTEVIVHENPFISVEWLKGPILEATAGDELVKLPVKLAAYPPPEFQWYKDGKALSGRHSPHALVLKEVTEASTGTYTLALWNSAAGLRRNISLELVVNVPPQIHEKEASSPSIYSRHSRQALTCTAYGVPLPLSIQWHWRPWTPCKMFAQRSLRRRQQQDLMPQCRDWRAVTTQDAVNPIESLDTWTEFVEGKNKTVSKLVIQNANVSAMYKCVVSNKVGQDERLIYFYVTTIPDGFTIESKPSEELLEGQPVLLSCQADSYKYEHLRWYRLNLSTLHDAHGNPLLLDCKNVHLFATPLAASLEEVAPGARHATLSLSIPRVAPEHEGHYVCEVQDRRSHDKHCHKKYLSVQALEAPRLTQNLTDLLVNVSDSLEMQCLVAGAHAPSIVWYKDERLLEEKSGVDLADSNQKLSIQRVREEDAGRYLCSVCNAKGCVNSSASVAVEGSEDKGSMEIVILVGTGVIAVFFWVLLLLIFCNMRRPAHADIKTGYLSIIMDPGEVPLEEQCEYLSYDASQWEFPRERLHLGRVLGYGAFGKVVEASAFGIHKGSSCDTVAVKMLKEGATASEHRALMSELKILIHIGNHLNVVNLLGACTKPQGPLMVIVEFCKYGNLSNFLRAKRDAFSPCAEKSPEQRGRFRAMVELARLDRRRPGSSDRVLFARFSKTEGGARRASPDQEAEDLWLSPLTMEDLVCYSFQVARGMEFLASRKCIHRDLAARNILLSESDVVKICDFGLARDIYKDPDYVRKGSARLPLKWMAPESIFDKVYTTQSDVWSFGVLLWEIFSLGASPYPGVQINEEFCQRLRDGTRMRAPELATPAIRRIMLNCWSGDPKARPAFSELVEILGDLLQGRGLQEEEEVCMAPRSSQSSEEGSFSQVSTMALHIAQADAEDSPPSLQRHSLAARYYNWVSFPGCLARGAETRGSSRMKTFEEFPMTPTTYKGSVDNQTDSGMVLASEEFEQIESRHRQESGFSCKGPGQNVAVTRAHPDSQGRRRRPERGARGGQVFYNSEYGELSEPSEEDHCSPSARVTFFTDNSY
Chain of Cyclin-dependent kinase 1 (P06493 whole entry): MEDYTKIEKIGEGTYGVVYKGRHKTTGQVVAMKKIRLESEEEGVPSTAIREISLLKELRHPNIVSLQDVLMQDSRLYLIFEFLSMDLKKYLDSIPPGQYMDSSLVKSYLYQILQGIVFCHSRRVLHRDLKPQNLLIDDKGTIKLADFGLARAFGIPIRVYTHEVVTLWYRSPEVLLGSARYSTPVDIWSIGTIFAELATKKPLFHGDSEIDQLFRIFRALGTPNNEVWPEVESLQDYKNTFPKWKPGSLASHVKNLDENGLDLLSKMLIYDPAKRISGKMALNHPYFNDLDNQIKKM

## CN1CCC(COc2ccc3c(Nc4ccc(NC(=O)Nc5cccc(F)c5)c(Cl)c4)ncnc3c2)CC1
HUVEC
  IC50: 132 nM

## CN1CCC(COc2ccc3c(Nc4ccc(NC(=O)NC5CC5)cc4)ncnc3c2)CC1
HUVEC
  IC50: 324 nM

## CNC(=O)c1cc(Oc2ccc(NC(=O)Nc3ccc(Cl)c(C(F)(F)F)c3)cc2)ccn1 [SORAFENIB]
[1]
  logP: 5

## CN1CCC(COc2ccc3c(Nc4ccc(NC(=O)Nc5ccc(Br)cc5F)cc4)ncnc3c2)CC1
HUVEC
  IC50: 233 nM

## CN1CCC(COc2ccc3c(Nc4ccc(NC(=O)Nc5ccc(F)c(F)c5)cc4)ncnc3c2)CC1
HUVEC
  IC50: 89 nM

## CN1CCC(COc2ccc3c(Nc4ccc(NC(=O)Nc5cccc(F)c5)cc4)ncnc3c2)CC1
HUVEC
  IC50: 52 nM
Mus musculus [2]
  Activity: Non-toxic
Angiopoietin-1 receptor
  IC50: > 10000 nM
[3]
  IC50: 5.5 nM
[4]
  IC50: 1360 nM
[5]
  IC50: 1920 nM
HepG2 [6]
  TGI: Dose-dependent effect
[7]
  IC50: 10000 nM
HepG2 [8]
  inhibition in vivo at 20 mg/kg: 25.6%
HepG2 [9]
  inhibition in vivo at 100 mg/kg: 83.6%
[10]
  IC50: 9.6 nM
[11]
  IC50: > 10000 nM
Mus musculus [12]
  Activity: Non-toxic
HepG2 [13]
  inhibition in vivo at 50 mg/kg: 61.4%
[14]
  IC50: 8710 nM
[15]
  IC50: > 10000 nM

## Cc1ccc(NC(=O)Nc2ccc(Nc3ncnc4cc(OCC5CCN(C)CC5)ccc34)cc2)cc1Br
HUVEC
  IC50: 196 nM

## CN1CCC(COc2ccc3c(Nc4ccc(CC(=O)Nc5ccc(F)c(F)c5)cc4)ncnc3c2)CC1
HUVEC
  IC50: 308 nM

## CN1CCC(COc2ccc3c(Nc4ccc(CC(=O)Nc5ccc(Cl)c(C(F)(F)F)c5)cc4)ncnc3c2)CC1
HUVEC
  IC50: 258 nM

## CN1CCC(COc2ccc3c(Nc4ccc(NC(=O)Nc5cccc(F)c5)c(F)c4)ncnc3c2)CC1
HUVEC
  IC50: 67 nM

## CCNC(=O)Nc1ccc(Nc2ncnc3cc(OCC4CCN(C)CC4)ccc23)cc1
HUVEC
  IC50: 587 nM

## COc1cc2c(Nc3ccc(NC(=O)Nc4cccc(F)c4)cc3)ncnc2cc1OCC1CCN(C)CC1
HUVEC
  IC50: 179 nM

## CN1CCC(COc2ccc3c(Nc4ccc(NC(=O)Nc5ccc(Cl)c(C(F)(F)F)c5)cc4)ncnc3c2)CC1
HUVEC
  IC50: 92 nM

## COc1cc2c(Nc3ccc(NC(=O)Nc4cccc(F)c4)c(F)c3)ncnc2cc1OCC1CCN(C)CC1
HUVEC
  IC50: 185 nM

## CN1CCCCC1
[16]
  pKa: 8.1

## CN1CCC(COc2ccc3c(Nc4ccc(CC(=O)Nc5cccc(F)c5)cc4)ncnc3c2)CC1
HUVEC
  IC50: 237 nM

## COc1cc2c(Nc3ccc(Br)cc3F)ncnc2cc1OCC1CCN(C)CC1 [VANDETANIB]
HUVEC
  IC50: 187 nM
[17]
  solubility: soluble
